# Results published in ChEMBL document CHEMBL4229382, “Phenylthiazoles with tert-Butyl side chain: Metabolically stable with anti-biofilm activity” (Eur J Med Chem, 2018).
# The source made the active and inactive calls. The rule behind the calls is not given here.
# How the values were obtained:
# Staphylococcus aureus [1] = assay: Antibacterial activity against methicillin-resistant Staphylococcus aureus 2658 RCMB after 18 hrs by broth microdilution assay; type: functional
# How it was run: (§1)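 Broth microdilution: inoculum from 0.5 McFarland suspension diluted to about 5 × 10^5 CFU/mL. Media were cation-adjusted Mueller-Hinton broth for staphylococci, brain heart infusion for E. faecium, and tryptone soya broth for E. faecalis, S. pneumoniae and L. monocytogenes.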
# [2] = system: Staphylococcus epidermidis; assay: Antibacterial activity against methicillin-resistant Staphylococcus epidermidis NRS101 after 18 hrs by broth microdilution assay; type: functional; conditions: NRS101, 18 h; how it was run: as §1
# Enterococcus faecalis = assay: Antibacterial activity against vancomycin-resistant Enterococcus faecalis ATCC 51299 after 18 hrs by broth microdilution assay; type: functional; conditions: ATCC 51299, 18 h; how it was run: as §1
# Staphylococcus aureus [3] = assay: Antibacterial activity against methicillin-sensitive Staphylococcus aureus ATCC 6538 after 18 hrs by broth microdilution assay; type: functional; conditions: ATCC 6538, 18 h; how it was run: as §1
# Staphylococcus aureus [4] = assay: Antibacterial activity against methicillin-sensitive Staphylococcus aureus NRS107 after 18 hrs by broth microdilution assay; type: functional; conditions: NRS107, 18 h; how it was run: as §1
# Staphylococcus aureus [5] = assay: Antibacterial activity against methicillin-resistant Staphylococcus aureus NRS119 after 18 hrs by broth microdilution assay; type: functional; conditions: NRS119, 18 h; how it was run: as §1
# Staphylococcus aureus [6] = assay: Antibacterial activity against methicillin-resistant Staphylococcus aureus NRS123 USA400 after 18 hrs by broth microdilution assay; type: functional; conditions: NRS123 USA400, 18 h; how it was run: as §1
# Staphylococcus aureus [7] = assay: Antibacterial activity against methicillin-resistant Staphylococcus aureus NRS384 USA300 after 18 hrs by broth microdilution assay; type: functional; conditions: NRS384 USA300, 18 h; how it was run: as §1
# Staphylococcus aureus [8] = assay: Antibacterial activity against methicillin-resistant Staphylococcus aureus NRS385 after 18 hrs by broth microdilution assay; type: functional; conditions: NRS385, 18 h; how it was run: as §1
# Staphylococcus aureus [9] = assay: Antibacterial activity against methicillin-resistant Staphylococcus aureus NRS386 after 18 hrs by broth microdilution assay; type: functional; conditions: NRS386, 18 h; how it was run: as §1
# Staphylococcus aureus [10] = assay: Antibacterial activity against vancomycin-resistant Staphylococcus aureus VRS10 after 18 hrs by broth microdilution assay; type: functional; conditions: VRS10, 18 h; how it was run: as §1
# Staphylococcus aureus [11] = assay: Antibacterial activity against vancomycin-resistant Staphylococcus aureus VRS12 after 18 hrs by broth microdilution assay; type: functional; conditions: VRS12, 18 h; how it was run: as §1
# Enterococcus faecium [12] = assay: Antibacterial activity against vancomycin-resistant Enterococcus faecium ATCC 700221 after 18 hrs by broth microdilution assay; type: functional; conditions: ATCC 700221, 18 h; how it was run: as §1
# Listeria monocytogenes [13] = assay: Antibacterial activity against Listeria monocytogenes ATCC 19111 after 18 hrs by broth microdilution assay; type: functional; conditions: ATCC 19111, 18 h
# Staphylococcus aureus [14] = assay: Antibacterial activity against methicillin-resistant Staphylococcus aureus NRS123 USA400 assessed as reduction in bacterial growth after 2 to 4 hrs by time kill assay; type: functional, organism-based
# How it was run: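 Samples taken at 0, 2, 4, 6, 8, 12 and 24 h were serially diluted in PBS, plated on TSA and incubated ≥18 h for viable CFU/mL. DMSO was the negative control; two independent experiments.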
# Caco-2 = assay: Cytotoxicity against human Caco2 cells at 32 ug/ml after 2 hrs by MTS assay; type: cell-based; conditions: caco-2, 2 h
# How it was run: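 Caco-2 cells grown in DMEM with 20% FBS, non-essential amino acids and penicillin-streptomycin, 37 °C, 5% CO2; exposed in triplicate to compounds (16, 32, 64 µg/mL) for 2 h; MTS added, 4 h further incubation, OD490 read; viability as percent of DMSO-treated controls; two independent experiments.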
# Staphylococcus aureus [15] = assay: Bactericidal activity against methicillin-sensitive Staphylococcus aureus ATCC 6538 incubated fo 18 hrs followed by re-plating on tryptic soy agar plates at 37 degC for 18 hrs by broth microdilution assay; type: functional; conditions: ATCC 6538, 18 h
# Staphylococcus aureus [16] = assay: Bactericidal activity against methicillin-sensitive Staphylococcus aureus NRS107 incubated fo 18 hrs followed by re-plating on tryptic soy agar plates at 37 degC for 18 hrs by broth microdilution assay; type: functional; conditions: NRS107, 18 h
# Staphylococcus aureus [17] = assay: Bactericidal activity against methicillin-resistant Staphylococcus aureus NRS119 incubated fo 18 hrs followed by re-plating on tryptic soy agar plates at 37 degC for 18 hrs by broth microdilution assay; type: functional; conditions: NRS119, 18 h
# Staphylococcus aureus [18] = assay: Bactericidal activity against methicillin-resistant Staphylococcus aureus NRS123 USA400 incubated fo 18 hrs followed by re-plating on tryptic soy agar plates at 37 degC for 18 hrs by broth microdilution assay; type: functional; conditions: NRS123 USA400, 18 h
# Staphylococcus aureus [19] = assay: Bactericidal activity against methicillin-resistant Staphylococcus aureus NRS384 USA300 incubated fo 18 hrs followed by re-plating on tryptic soy agar plates at 37 degC for 18 hrs by broth microdilution assay; type: functional; conditions: NRS384 USA300, 18 h
# Staphylococcus aureus [20] = assay: Bactericidal activity against methicillin-resistant Staphylococcus aureus NRS385 incubated fo 18 hrs followed by re-plating on tryptic soy agar plates at 37 degC for 18 hrs by broth microdilution assay; type: functional; conditions: NRS385, 18 h
# Staphylococcus aureus [21] = assay: Bactericidal activity against methicillin-resistant Staphylococcus aureus NRS386 incubated fo 18 hrs followed by re-plating on tryptic soy agar plates at 37 degC for 18 hrs by broth microdilution assay; type: functional; conditions: NRS386, 18 h
# Staphylococcus aureus [22] = assay: Bactericidal activity against vancomycin-resistant Staphylococcus aureus VRS10 incubated fo 18 hrs followed by re-plating on tryptic soy agar plates at 37 degC for 18 hrs by broth microdilution assay; type: functional; conditions: VRS10, 18 h
# Staphylococcus aureus [23] = assay: Bactericidal activity against vancomycin-resistant Staphylococcus aureus VRS12 incubated fo 18 hrs followed by re-plating on tryptic soy agar plates at 37 degC for 18 hrs by broth microdilution assay; type: functional; conditions: VRS12, 18 h
# [24] = system: Staphylococcus epidermidis; assay: Bactericidal activity against methicillin-resistant Staphylococcus epidermidis NRS101 incubated fo 18 hrs followed by re-plating on tryptic soy agar plates at 37 degC for 18 hrs by broth microdilution assay; type: functional; conditions: NRS101, 18 h
# Listeria monocytogenes [25] = assay: Bactericidal activity against Listeria monocytogenes ATCC 19111 incubated fo 18 hrs followed by re-plating on tryptic soy agar plates at 37 degC for 18 hrs by broth microdilution assay; type: functional; conditions: ATCC 19111, 18 h
# Staphylococcus aureus [26] = assay: Inhibition of biofilm formation in methicillin-resistant Staphylococcus aureus NRS384 USA300 after 24 hrs by crystal violet staining-based spectrophotometric analysis
# Staphylococcus aureus [27] = assay: Inhibition of biofilm formation in methicillin-resistant Staphylococcus aureus NRS384 USA300 at 1 time MIC after 24 hrs by crystal violet staining-based spectrophotometric analysis relative to control; set-up: scale not given: the % may be the effect or the level left
# Staphylococcus aureus [28] = assay: Inhibition of biofilm formation in methicillin-resistant Staphylococcus aureus NRS384 USA300 at 2 times MIC after 24 hrs by crystal violet staining-based spectrophotometric analysis relative to control; set-up: scale not given: the % may be the effect or the level left
# Enterococcus faecium [29] = assay: Bactericidal activity against vancomycin-resistant Enterococcus faecium ATCC 700221 incubated fo 18 hrs followed by re-plating on tryptic soy agar plates at 37 degC for 18 hrs by broth microdilution assay; conditions: ATCC 700221, 18 h
compound,measurement,setting,value
Cc1nc(-c2ccc(C(C)(C)C)cc2)sc1-c1ccnc(N2CC(O)C2)n1,MIC,Staphylococcus aureus [1],6.25 µg/mL
Cc1nc(-c2ccc(C(C)(C)C)cc2)sc1-c1ccnc(NC2CCCCC2)n1,MIC,Staphylococcus aureus [1],> 50 µg/mL
Cc1nc(-c2ccc(C(C)(C)C)cc2)sc1-c1ccnc(NC(=N)N(C)C)n1,MIC,[2],8 µg/mL
same,MIC,Staphylococcus aureus [1],1.17 µg/mL
same,MIC,Enterococcus faecalis,8 µg/mL
same,MIC,Staphylococcus aureus [3],8 µg/mL
same,MIC,Staphylococcus aureus [4],8 µg/mL
same,MIC,Staphylococcus aureus [5],8 µg/mL
same,MIC,Staphylococcus aureus [6],8 µg/mL
same,MIC,Staphylococcus aureus [7],8 µg/mL
same,MIC,Staphylococcus aureus [8],8 µg/mL
same,MIC,Staphylococcus aureus [9],8 µg/mL
same,MIC,Staphylococcus aureus [10],8 µg/mL
same,MIC,Staphylococcus aureus [11],8 µg/mL
same,MIC,Enterococcus faecium [12],8 µg/mL
same,MIC,Listeria monocytogenes [13],8 µg/mL
same,Activity,Staphylococcus aureus [14],Active
same,Activity,Caco-2,Toxic
same,MBC,Staphylococcus aureus [15],8 µg/mL
same,MBC,Staphylococcus aureus [16],8 µg/mL
same,MBC,Staphylococcus aureus [17],8 µg/mL
same,MBC,Staphylococcus aureus [18],8 µg/mL
same,MBC,Staphylococcus aureus [19],8 µg/mL
same,MBC,Staphylococcus aureus [20],8 µg/mL
same,MBC,Staphylococcus aureus [21],8 µg/mL
same,MBC,Staphylococcus aureus [22],8 µg/mL
same,MBC,Staphylococcus aureus [23],8 µg/mL
same,MBC,[24],8 µg/mL
same,MBC,Listeria monocytogenes [25],8 µg/mL
same,inhibition,Staphylococcus aureus [26],Dose-dependent effect
same,Activity,Staphylococcus aureus [27],35.5%
same,Activity,Staphylococcus aureus [28],48.2%
same,MBC,Enterococcus faecium [29],16 µg/mL
